Measurements published in ChEMBL document CHEMBL4017501, “Paralog Specificity Determines Subcellular Distribution, Action Mechanism, and Anticancer Activity of TRAP1 Inhibitors” (J Med Chem, 2017).
Activity calls are given as the source filed them. No cut-off for these calls is given here.

How the values were obtained:
[1] = molecular target: T1, Heat shock protein 75 kDa, mitochondrial (Homo sapiens) (UniProt Q12931); assay: Inhibition of TRAP1 in human HeLa cells assessed as cytochrome c release at 20 uM after 4 hrs by Western blot method; format: cell-based
T1 sequence (whole entry): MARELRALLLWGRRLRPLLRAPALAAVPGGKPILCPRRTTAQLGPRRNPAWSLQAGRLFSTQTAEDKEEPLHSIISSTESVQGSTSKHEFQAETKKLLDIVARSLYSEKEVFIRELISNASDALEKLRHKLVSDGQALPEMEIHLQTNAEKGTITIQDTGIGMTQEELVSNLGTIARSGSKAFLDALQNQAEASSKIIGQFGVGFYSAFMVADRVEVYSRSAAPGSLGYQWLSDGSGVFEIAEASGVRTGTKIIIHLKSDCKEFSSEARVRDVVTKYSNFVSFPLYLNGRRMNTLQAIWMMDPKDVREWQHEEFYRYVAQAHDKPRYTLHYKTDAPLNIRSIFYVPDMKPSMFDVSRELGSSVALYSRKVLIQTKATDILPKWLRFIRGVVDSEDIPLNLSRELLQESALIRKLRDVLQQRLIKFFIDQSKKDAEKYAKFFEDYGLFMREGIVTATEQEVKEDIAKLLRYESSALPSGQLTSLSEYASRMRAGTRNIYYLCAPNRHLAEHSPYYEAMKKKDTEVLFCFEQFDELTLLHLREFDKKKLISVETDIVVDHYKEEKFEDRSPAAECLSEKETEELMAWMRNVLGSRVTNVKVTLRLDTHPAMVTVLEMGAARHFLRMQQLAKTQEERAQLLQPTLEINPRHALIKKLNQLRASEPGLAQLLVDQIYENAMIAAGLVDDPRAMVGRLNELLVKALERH
Procedure, shortened: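 HeLa cells treated at 20 μM for 4 h. Mitochondrial fractionation performed; cytoplasmic fraction probed for cytochrome c by Western blot.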

[2] = molecular target: T1, Heat shock protein 75 kDa, mitochondrial (Homo sapiens); assay: Inhibition of TRAP1 in human HeLa cells assessed as induction of mitochondrial ROS production after 6 hrs by Mito-Sox staining based flow cytometry; format: cell-based
Procedure, shortened: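 HeLa cells given drug for 6 h, then stained with 200 nM Mito-SOX Red for 20 min at 37 °C. Cells washed with PBS, trypsinized, resuspended and analysed by flow cytometry for mitochondrial superoxide.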

PC-3 [3] = assay: Induction of apoptosis in human PC3 cells assessed as necrotic cells at 20 uM after 24 hrs by Annexin V-FITC/propidium iodide staining based flow cytometry (reference value: 0.2%); format: functional
HeLa [4] = assay: Induction of apoptosis in human HeLa cells assessed as live cells at 20 uM after 24 hrs by Annexin V-FITC/propidium iodide staining based flow cytometry (reference value: 90.1%); format: functional
PC-3 [5] = assay: Induction of apoptosis in human PC3 cells assessed as early apoptotic cells at 20 uM after 24 hrs by Annexin V-FITC/propidium iodide staining based flow cytometry (reference value: 0.7%); format: functional
HeLa [6] = assay: Induction of apoptosis in human HeLa cells assessed as early apoptotic cells at 20 uM after 24 hrs by Annexin V-FITC/propidium iodide staining based flow cytometry (reference value: 3.9%); format: functional
[7] = Cytotoxicity against human corneal cells assessed as reduction in cell viability at 5 to 20 uM after 24 hrs by MTT assay; format: cell-based
Procedure, shortened: (§1)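 Corneal cells kept in corneal medium; hepatocytes isolated from 8-week-old BALB/c mice and kept in M199/EBSS with 10% FBS. Cells given a range of drug concentrations for 24 h. MTT absorbance read at 595 nm and normalized to DMSO; two independent experiments in duplicate, mean ± SEM.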

Hepatocyte = assay: Cytotoxicity against mouse primary hepatocytes assessed as reduction in cell viability at 5 to 20 uM after 24 hrs by MTT assay; format: cell-based; procedure, shortened: as §1
PC-3 [8] = assay: Induction of apoptosis in human PC3 cells assessed as late apoptotic cells at 20 uM after 24 hrs by Annexin V-FITC/propidium iodide staining based flow cytometry (reference value: 1.5%); format: functional
PC-3 [9] = assay: Induction of apoptosis in human PC3 cells assessed as live cells at 20 uM after 24 hrs by Annexin V-FITC/propidium iodide staining based flow cytometry (reference value: 97.4%); format: functional
HeLa [10] = assay: Induction of apoptosis in human HeLa cells assessed as necrotic cells at 20 uM after 24 hrs by Annexin V-FITC/propidium iodide staining based flow cytometry (reference value: 0.7%); format: functional
HeLa [11] = assay: Induction of apoptosis in human HeLa cells assessed as late apoptotic cells at 20 uM after 24 hrs by Annexin V-FITC/propidium iodide staining based flow cytometry (reference value: 5.3%); format: functional

inhibition [1]	inhibition [2]	Compound	Activity (PC-3 [3])	Activity (HeLa [4])	Activity (PC-3 [5])	Activity (HeLa [6])	Activity [7]	Activity (Hepatocyte)	Activity (PC-3 [8])	Activity (PC-3 [9])	Activity (HeLa [10])	Activity (HeLa [11])
inactive	inactive	COc1c(C)cnc(Cn2cnc3c(Cl)nc(N)nc32)c1C	–	–	–	–	–	–	–	–	–	–
–	–	CCNC(=O)c1noc(-c2cc(C(C)C)c(O)cc2O)c1-c1ccc(CN2CCOCC2)cc1 [LUMINESPIB]	0.9%	83%	0.7%	7.5%	Toxic	Toxic	5%	93.5%	0.9%	8.6%
